# Results reported in ChEMBL document CHEMBL1145683, “Structure-cytotoxicity relationships of some helenanolide-type sesquiterpene lactones” (J Nat Prod, 1997).
# How the values were obtained:
# [1] = Cytotoxicity against mouse cloned EN2 cells after 2 hrs by MTT assay; assay type: functional, cell-based; details: EN2, 2 h
# Method in brief: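 Murine EN2 Ehrlich ascites cells (RPMI 1640, 10% heat-inactivated FBS, exponential growth, >95% trypan blue exclusion), 500 cells/well, exposed 2 h at 37 °C, 5% CO2. Compound washed out in three spin steps, then 72 h further culture. MTT added for 3 h 45 min, formazan dissolved in DMSO, A550 read. IC50 = 50% growth inhibition vs medium-blank-corrected control; mean ± SD, n≥3.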
# [2] = Cytotoxicity against mouse cloned EN2 cells after 72 hrs by MTT assay; assay type: functional, cell-based; details: EN2, 72 h
# Method in brief: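 EN2 murine cloned Ehrlich ascites line, grown in suspension in RPMI 1640 with 10% heat-inactivated FBS and used in exponential growth. 500 cells/well, continuous 72 h compound exposure at 37 °C, 5% CO2. Stocks 10 mM in EtOH or DMSO. Read-out: MTT reduction over 3 h 45 min, formazan in DMSO, A550. IC50 is 50% growth inhibition relative to control; mean ± SD, n≥3.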
Compound,IC50 [1],IC50 [2]
C[C@@H]1C[C@H]2OC(=O)[C@@H](C)[C@H]2[C@H](O)[C@]2(C)C(=O)C=C[C@@H]12,128 µM,6.5 µM
C=C1C(=O)O[C@@H]2C[C@@H](C)[C@@H]3[C@@H](OC(C)=O)C[C@@H](O)[C@@]3(C)C[C@H]12,102 µM,10.6 µM
CC(=O)O[C@H]1[C@@H]2[C@H](C)C(=O)O[C@@H]2C[C@@H](C)[C@@H]2C=CC(=O)[C@]21C,43 µM,3.5 µM
CC(C)CC(=O)O[C@H]1[C@@H]2[C@H](C)C(=O)O[C@@H]2C[C@@H](C)[C@@H]2C=CC(=O)[C@]21C,20 µM,1.7 µM
C=C1C(=O)O[C@@H]2C[C@@H](C)[C@@H]3[C@@H](O)C[C@@H](O)[C@@]3(C)[C@@H](OC(=O)/C(C)=C/C)[C@H]12,> 100 µM,20.7 µM
C=C1C(=O)O[C@@H]2C[C@@H](C)[C@@H]3[C@@H](O)C[C@@H](OC(=O)/C(C)=C/C)[C@@]3(C)[C@@H](O)[C@H]12,116 µM,10.4 µM
C/C=C(\C)C(=O)O[C@H]1[C@@H]2[C@H](C)C(=O)O[C@@H]2C[C@@H](C)[C@@H]2C=CC(=O)[C@]21C,19 µM,2.6 µM
C=C1C(=O)O[C@@H]2C[C@@H](C)[C@@H]3[C@@H](O)C[C@@H](O)[C@@]3(C)[C@@H](O)[C@H]12,–,13.6 µM
C=C1C(=O)O[C@@H]2C[C@@H](C)[C@@H]3C=CC(=O)[C@@]3(C)[C@@H](OC(=O)/C(C)=C/C)[C@H]12,5.3 µM,1 µM
C=C1C(=O)O[C@H]2C[C@@H](C)[C@@H]3C=CC(=O)[C@@]3(C)[C@H](OC(=O)CC(C)C)[C@H]12,5.4 µM,0.99 µM
CC(=O)O[C@H]1C[C@@H](O)[C@]2(C)[C@@H]1[C@H](C)C[C@H]1OC(=O)[C@@H](C)[C@H]1[C@@H]2O,> 100 µM,> 100 µM
C/C=C(\C)C(=O)O[C@H]1[C@@H]2[C@H](C)C(=O)O[C@@H]2C[C@@H](C)[C@@H]2[C@@H](O)CC(=O)[C@]21C,> 100 µM,76 µM
C=C1C(=O)O[C@@H]2C[C@@H](C)[C@@H]3[C@@H](O)C[C@@H](O)[C@@]3(C)C[C@H]12,–,15.2 µM
C=C1C(=O)O[C@@H]2C[C@@H](C)[C@@H]3C=CC(=O)[C@@]3(C)[C@@H](OC(=O)CC(C)C)[C@H]12,3.2 µM,0.72 µM
C=C1C(=O)O[C@@H]2C[C@@H](C)[C@@H]3C=CC(=O)[C@@]3(C)[C@@H](OC(C)=O)[C@H]12 [ANGUSTIBALIN],1.3 µM,0.22 µM
C=C1C(=O)O[C@@H]2C[C@@H](C)[C@@H]3[C@@H](O)CC(=O)[C@@]3(C)[C@@H](OC(=O)/C(C)=C/C)[C@H]12 [ARNIFOLIN],62 µM,4 µM
C=C1C(=O)O[C@H]2C[C@@H](C)[C@@H]3C=CC(=O)[C@@]3(C)[C@@H](OC(C)=O)[C@H]12 [BIGELOVIN],2 µM,0.36 µM
C=C1C(=O)O[C@@H]2C[C@@H](C)[C@@H]3[C@@H](OC(C)=O)C[C@@H](O)[C@@]3(C)[C@@H](O)[C@H]12 [CHAMISSONOLIDE],106 µM,7.6 µM
C=C1C(=O)O[C@@H]2C[C@@H](C)[C@@H]3C=CC(=O)[C@@]3(C)[C@@H](OC(=O)C(C)C)[C@H]12 [HELENALINISOBUTYRATE],1.3 µM,0.17 µM
C=C1C(=O)O[C@@H]2C[C@@H](C)[C@@H]3C=CC(=O)[C@@]3(C)[C@@H](O)[C@H]12 [HELENALIN],2.4 µM,0.39 µM
C=C1C(=O)O[C@H]2C[C@@H](C)[C@@H]3C=CC(=O)[C@@]3(C)[C@H](O)[C@H]12 [MEXICANIN I],2.7 µM,0.56 µM
